Reference: ChEMBL document CHEMBL1153469, “Antimicrobial and immunomodulatory properties of prenylated xanthones from twigs of Garcinia staudtii” (Bioorg Med Chem, 2009)
Converted amounts (≈) assume the structure as drawn.

Tests used:
PBMC [1] = assay: Immunomodulatory activity in human PBMC assessed as phytohemagglutinin-stimulated IFN-gamma release at 0.5 to 16 ug/mL after 18 hrs by ELISA; assay type: functional
Outline: (§1)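 Donor PBMCs were Ficoll-isolated and cultured in RPMI-1640 with 10% AB human serum, at 10^5 cells/well, with or without PHA 1.25 µg/mL. Compounds were tested at 16, 4, 1 and 0.5 µg/mL for 18 h at 37 °C in 5% CO2. Supernatants were cleared by 1000g centrifugation at 4 °C. IL-2, IL-4 and IFN-γ were measured by ELISA kit.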

PBMC [2] = assay: Immunomodulatory activity in human PBMC assessed as inhibition of phytohemagglutinin-stimulated IL2 release after 18 hrs by ELISA; assay type: functional, cell-based; outline: as §1
Neutrophil [3] = assay: Immunomodulatory activity in polymorphoneutrophils assessed as suppression of phagocytosis activity 30 mins by luminol-enhanced chemiluminescence assay; assay type: functional, cell-based
Outline: (§2)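 Luminol-enhanced chemiluminescence was run on neutrophils (1 × 10^7) or monocytes (1 × 10^6) in HBSS with Ca/Mg. Cells were preincubated 30 min with compound (3.1–50 µg/mL), then zymosan (20 mg/mL stock) and luminol (7 × 10^-5 M stock) were added, to 0.2 mL final. HBSS alone served as control. Fifty luminometer scans were taken at 30 s intervals, with readings expressed relative to untreated control.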

PBMC [4] = assay: Immunomodulatory activity in human PBMC assessed as inhibition of phytohemagglutinin-stimulated IFN-gamma release after 18 hrs by ELISA; assay type: functional, cell-based; outline: as §1
Neutrophil [5] = assay: Immunomodulatory activity in polymorphoneutrophils assessed as suppression of phagocytosis activity at 3.1 ug/mL after 30 mins by luminol-enhanced chemiluminescence assay
PBMC [6] = assay: Immunomodulatory activity in human PBMC assessed as inhibition of phytohemagglutinin-stimulated IFN-gamma release at 0.5 ug/mL after 18 hrs by ELISA; assay type: functional; outline: as §1
PBMC [7] = assay: Immunomodulatory activity in human PBMC assessed as inhibition of phytohemagglutinin-stimulated IL2 release at 0.5 ug/mL after 18 hrs by ELISA; assay type: functional; outline: as §1
[8] = Cytotoxicity against MDBK cells at 50 ug/mL after 72 hrs by MTT assay; assay type: cell-based, Bos taurus; conditions: cattle
Outline: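 MDBK adherent cells at 2 × 10^5 cells/mL were exposed to serial compound dilutions (0.195–50 µg/mL), with viability examined after 72 h. MTT (2 mg/mL) was added for 2–3 h at 37 °C. Cells were washed with PBS and the formazan dissolved in DMSO, with 15 min agitation at 37 °C. Absorbance was read at 540 nm, and viability was taken as the OD ratio to control.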

[9] = Immunomodulatory activity in MNC assessed as suppression of phagocytosis activity at 3.1 ug/mL after 30 mins by luminol-enhanced chemiluminescence assay
PBMC [10] = assay: Immunomodulatory activity in human PBMC assessed as inhibition of phytohemagglutinin-induced T-cell proliferation at 12.5 ug/mL after 72 hrs by [3H]thymidine incorporation assay; assay type: functional
Outline: (§3)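 PBMCs were isolated from heparinized venous blood of a healthy adult donor by Ficoll–Hypaque gradient. Cells at 5 × 10^5 cells/mL were stimulated with PHA 5 µg/mL, with compounds at 3.1–100 µg/mL final, in triplicate. Incubation was 72 h at 37 °C in 5% CO2, then a 0.5 µCi/well [3H]thymidine pulse for 18 h further. Incorporation was counted by liquid scintillation as mean CPM.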

PBMC [11] = assay: Immunomodulatory activity in human PBMC assessed as phytohemagglutinin-stimulated IL4 release at 0.5 to 16 ug/mL after 18 hrs by ELISA; assay type: functional; outline: as §1
Neutrophil [12] = assay: Immunomodulatory activity in polymorphoneutrophils assessed as inhibition of fMLP-induced cellular chemotaxis at 2.5 to 25 ug/mL after 1 hr using hematoxylin staining by light microscopy; assay type: functional
Outline: (§4)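 PMN chemotaxis was measured in a modified Boyden chamber. fMLP (10^-8 M) was placed in the lower well, separated by a cellulose filter (2 µm pores). 5 × 10^4 cells in HBSS with Ca/Mg went in the upper well, with compounds at 2.5, 5 or 25 µg/mL, in duplicate. The DMSO:HBSS (1:1) buffer served as control. After 60 min at 37 °C in CO2, cells in the filter were hematoxylin-stained and migration distance was measured in five random fields.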

PBMC [13] = assay: Immunomodulatory activity in human PBMC assessed as phytohemagglutinin-stimulated IL2 release at 0.5 to 16 ug/mL after 18 hrs by ELISA; assay type: functional; outline: as §1
PBMC [14] = assay: cells; conditions: Homo sapiens
[15] = Immunomodulatory activity in MNC assessed as suppression of phagocytosis activity after 30 mins by luminol-enhanced chemiluminescence assay; assay type: functional; outline: as §2
[16] = Cytotoxicity against MNC at 3.1 to 50 ug/mL
PBMC [17] = assay: Immunomodulatory activity in human PBMC assessed as inhibition of phytohemagglutinin-stimulated IL4 release at 1 ug/mL after 18 hrs; assay type: functional; outline: as §1
PBMC [18] = assay: Immunomodulatory activity in human PBMC assessed as inhibition of phytohemagglutinin-stimulated IL4 release after 18 hrs by ELISA; assay type: functional, cell-based; outline: as §1
[19] = Cytotoxicity against polymorphoneutrophils at 3.1 to 50 ug/mL; assay type: cell-based; conditions: neutrophil
Neutrophil [20] = assay: Immunomodulatory activity in polymorphoneutrophils assessed as inhibition of fMLP-induced cellular chemotaxis at 2.5 ug/mL pre-incubated 1 hr before fMLP challenge measured after 1 hr using hematoxylin staining by light microscopy; assay type: functional; outline: as §4
Neutrophil [21] = assay: Immunomodulatory activity in polymorphoneutrophils assessed as inhibition of fMLP-induced cellular chemotaxis at 5 ug/mL pre-incubated 1 hr before fMLP challenge measured after 1 hr using hematoxylin staining by light microscopy; assay type: functional; outline: as §4
Neutrophil [22] = assay: Immunomodulatory activity in polymorphoneutrophils assessed as inhibition of fMLP-induced cellular chemotaxis at 25 ug/mL after 1 hr using hematoxylin staining by light microscopy; assay type: functional; outline: as §4
[23] = Immunomodulatory activity in MNC assessed as inhibition of reactive oxygen species release at 25 ug/mL after 30 mins by luminol-enhanced chemiluminescence assay; assay type: functional; design: scale not given: the % may be the effect or the level left; outline: as §2
PBMC [24] = assay: Immunomodulatory activity in human PBMC assessed as inhibition of phytohemagglutinin-induced T-cell proliferation at 3.1 ug/mL after 72 hrs by [3H]thymidine incorporation assay; assay type: functional; outline: as §3
[25] = Immunomodulatory activity in MNC assessed as inhibition of reactive oxygen species release at 50 ug/mL after 30 mins by luminol-enhanced chemiluminescence assay; assay type: functional; design: scale not given: the % may be the effect or the level left; outline: as §2
[26] = Immunomodulatory activity in MNC assessed as stimulation of reactive oxygen species release at 3.1 ug/mL after 30 mins by luminol-enhanced chemiluminescence assay; assay type: functional; outline: as §2
PBMC [27] = assay: Immunomodulatory activity in human PBMC assessed as inhibition of phytohemagglutinin-induced T-cell proliferation at 6.125 ug/mL after 72 hrs by [3H]thymidine incorporation assay; assay type: functional; outline: as §3

SMILES	Activity (PBMC [1]) [pg/mL]	inhibition (PBMC [2])	Activity (Neutrophil [3])	inhibition (PBMC [4])	Activity [8]	inhibition at 12.5 µg/mL (PBMC [10]) [%]	Activity (PBMC [11]) [pg/mL]	inhibition (INH) (Neutrophil [12]) [%]	Activity (PBMC [13]) [pg/mL]	IC50 (PBMC [14]) [µg/mL]	Activity [15]	Activity [16]	inhibition (PBMC [18])	Activity [19]	further results
CC(C)=CCc1c(O)c(CC=C(C)C)c2oc3c(O)cc(O)cc3c(=O)c2c1O [STAUDTIIXANTHONE A]	4033.7	Dose-dependent effect	Dose-dependent effect	Dose-dependent effect	Non-toxic	94.3	120.5	27	528.5	6.2 (≈ 15.6 µM)	Dose-dependent effect	Non-toxic	Dose-dependent effect	Non-toxic	Activity (Neutrophil [5]): 73%; inhibition at 0.5 µg/mL (PBMC [6]): 62.5%; inhibition at 0.5 µg/mL (PBMC [7]): 68.2%; Activity [9]: 73%; inhibition at 1 µg/mL (PBMC [17]): 88.1%
CC(C)=CCc1c2c(c(O)c3c(=O)c4cc(O)cc(O)c4oc13)C=CC(C)(C)O2 [STAUDTIIXANTHONE B]	4033.7	Dose-dependent effect	Dose-dependent effect	Dose-dependent effect	Non-toxic	97.1	120.5	27	528.5	6.4 (≈ 16.2 µM)	Dose-dependent effect	Non-toxic	Dose-dependent effect	Non-toxic	–
CC(C)=CCc1c2c(c3oc4c(O)cc(O)cc4c(=O)c3c1O)C=CC(C)(C)O2 [STAUDTIIXANTHONE C]	4033.7	Dose-dependent effect	Dose-dependent effect	Dose-dependent effect	Non-toxic	–	120.5	27	528.5	12.7 (≈ 32.2 µM)	Dose-dependent effect	Non-toxic	Dose-dependent effect	Non-toxic	inhibition at 2.5 µg/mL (Neutrophil [20]): 36.4%; inhibition at 5 µg/mL (Neutrophil [21]): 42.2%; inhibition at 25 µg/mL (Neutrophil [22]): 46%
COc1cc2oc3c4c(cc(O)c3c(=O)c2c2c1OC(C)(C)CC2)OC(C)(C)CC4 [STAUDTIIXANTHONE D]	4033.7	–	Dose-dependent effect	–	Non-toxic	–	120.5	27	528.5	3.7 (≈ 9.01 µM)	Dose-dependent effect	Non-toxic	–	Non-toxic	Activity [23]: 59%; inhibition at 3.1 µg/mL (PBMC [24]): 44.9%; Activity [25]: 70%; Activity [26]: 24%; inhibition at 6.125 µg/mL (PBMC [27]): 70.4%
